A value given as a limit tells only on which side of the number the result lay.

These results are taken from ChEMBL document CHEMBL1126240, “Structure-activity relationship studies of central nervous system agents. 5. Effect of the hydrocarbon chain on the affinity of 4-substituted 1-(3-chlorophenyl)piperazines for 5-HT1A receptor site” (J Med Chem, 1992).

Data set [1] deals with T1, 5-hydroxytryptamine receptor 1A (Rattus norvegicus, UniProt P19327).
T1 sequence (P19327 whole entry): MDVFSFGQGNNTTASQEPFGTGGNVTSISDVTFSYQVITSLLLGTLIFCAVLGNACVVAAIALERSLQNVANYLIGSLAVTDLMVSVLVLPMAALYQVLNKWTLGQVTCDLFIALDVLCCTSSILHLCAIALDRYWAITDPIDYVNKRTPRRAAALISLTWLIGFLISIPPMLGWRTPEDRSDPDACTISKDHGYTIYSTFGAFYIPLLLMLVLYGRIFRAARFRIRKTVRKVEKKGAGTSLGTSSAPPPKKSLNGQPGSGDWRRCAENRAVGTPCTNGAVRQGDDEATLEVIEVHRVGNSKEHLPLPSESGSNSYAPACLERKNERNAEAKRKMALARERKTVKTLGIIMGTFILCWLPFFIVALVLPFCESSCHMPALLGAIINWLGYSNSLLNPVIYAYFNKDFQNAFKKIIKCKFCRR
Nature of the data set: In vitro ability to displace [3H]8-hydroxy-2-(di-n-propylamino) tetralin binding from 5-hydroxytryptamine 1A receptor site in rat brain hippocampus. In kind it is tissue-based.

Data set [2] in a line: Compound was evaluated for the Ionization constants at 37 degree Celsius pKa1. Format: physicochemical. Conditions: read-out: pKa1. In outline:
(§1)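 Potentiometric titration at 37 °C; pKa values fitted to the titration data by nonlinear regression.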

Data set [3] has as its target T2, 5-hydroxytryptamine receptor 1A (Rattus norvegicus) (UniProt P19327).
T2 sequence (whole entry): T1 sequence (P19327 whole entry)
The data set is described as follows: Compound was evaluated for its ability to displace the protonated form of [3H]8-hydroxy-2-(di-n-propylamino)tetralin binding from labeled 5-HT 1A receptor site. An outline of the steps:
(§2)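 Radioligand displacement in rat hippocampal tissue using [³H]-8-OH-DPAT as ligand, following a previously published protocol; affinity given as Ki for the protonated (AH+) species.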

A short description of data set [4]: Compound was evaluated for the Ionization constants at 37 degree Centigrade pKa2. In kind it is physicochemical. Particulars: read-out: pKa2. An outline of the steps:
as §1

Data set [5] in a line: Compound was evaluated for the percentage ionization at the pH 7.4 at 37 degree Centigrade. In kind it is ADME. An outline of the steps: (§3)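 Fraction ionized calculated from eq 1 using pKa2 measured by potentiometric titration at 37 °C, for pH 7.4 and 37 °C.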
In data set [6] the target is T2, 5-hydroxytryptamine receptor 1A (Rattus norvegicus). Nature of the data set: Ability to displace the protonated form of [3H]8-hydroxy-2-(di-n-propylamino)tetralin binding from labeled 5-hydroxytryptamine 1A receptor site in rat brain hippocampus. In kind it is tissue-based. An outline of the steps:
as §2

A short description of data set [7]: % ionization at the pH 7.4 at 37 degree Centigrade. Format: ADME. An outline of the steps: as §3
Data set [8] has as its target T2, 5-hydroxytryptamine receptor 1A (Rattus norvegicus). Particulars: Hippocampus.

By Ki is commonly meant a dissociation constant, usually derived from enzyme kinetics or from competition with a known ligand. The low end stands for higher affinity, the high end for lower affinity. Turning to `Clc1cccc(N2CCOCC2)c1`, the Ki in data set [1] was > 100 µM. For the same molecule, the pKa in data set [2] turned out to be 2.33.

Molecule `CCCN(CCC)C1CCc2cccc(O)c2C1` (stereo unspecified) [8-OH-DPAT] displayed a KiAH in data set [3] of 1.16 nM. Moreover, the pKa in data set [4] was 8.02. Also, in data set [5], the Ionization was 80.6%.

Turning to `OCCN1CCN(c2cccc(Cl)c2)CC1`, in data set [1], affinity was put at a Ki of 0.202 µM. The molecule further returned a KiAH in data set [6] of 50.3 nM. In data set [7], the Ionization was 24.9%. The pKa in data set [4] was 6.92.

For `O=C(c1ccccc1)N1CCN(c2cccc(Cl)c2)CC1`, the Ki in data set [1] is > 100 µM.

`CCCCCN1CCN(c2cccc(Cl)c2)CC1`: in data set [1], affinity was put at a Ki of 0.00554 µM. Further, the KiAH in data set [6] is 0.282 nM. Further, in data set [7], the Ionization was determined as 5.1%. Moreover, the pKa in data set [2] was found to be 2.46; in data set [4], 6.13.

Take `CC(C)C(=O)N1CCN(c2cccc(Cl)c2)CC1`: in data set [1], the Ki was > 100 µM.

Turning to `CC(C)N1CCN(c2cccc(Cl)c2)CC1`, the Ki in data set [1] worked out at 0.159 µM. This molecule displayed a KiAH in data set [6] of 102 nM. This molecule also displayed an Ionization in data set [7] of 64%. For the same molecule, the pKa stood at 2.37 in data set [2] and 7.65 in data set [4].

On to `CCC(=O)N1CCN(c2cccc(Cl)c2)CC1`, for which the affinity in data set [1] corresponds to a Ki of 30.8 µM.

As for `CN1CCN(c2cccc(Cl)c2)CC1`, in data set [1], the Ki came to 0.152 µM. The same molecule came in with a KiAH in data set [6] of 134 nM. In data set [7], this molecule displayed an Ionization of 88.1%. For the same molecule, the pKa worked out at 2.82 in data set [2] and 8.27 in data set [4].

As for `C=CCN1CCN(c2cccc(Cl)c2)CC1`, the inhibitory constant (Ki) in data set [1] worked out at 0.251 µM. The molecule also showed a KiAH in data set [6] of 81.2 nM. Besides, in data set [7], the Ionization was 32.4%. For the same molecule, the pKa in data set [2] turned out to be 2.94; in data set [4], 7.08.

On to `Clc1cccc(N2CCNCC2)c1` [CHLOROPHENYLPIPERAZINE], for which the affinity in data set [1] corresponds to a Ki of 0.143 µM. This molecule returned a KiAH in data set [6] of 131 nM. The molecule further showed an Ionization in data set [7] of 91.3%. Besides, the pKa in data set [4] was determined as 8.42.

Regarding `CCCC(=O)N1CCN(c2cccc(Cl)c2)CC1`, in data set [1], the Ki stood at 49 µM.

In data set [1], `CCC(C)N1CCN(c2cccc(Cl)c2)CC1` (stereo unspecified) yielded a Ki of 0.127 µM. In data set [6], the KiAH worked out at 27.4 nM. Also, the Ionization in data set [7] is listed as 21.6%. Also, the pKa in data set [2] was found to be 2.32; in data set [4], 6.84.

Turning to `O=C(Cc1ccccc1)N1CCN(c2cccc(Cl)c2)CC1`, in data set [1], the Ki came to 14.8 µM.

`CCN1CCN(c2cccc(Cl)c2)CC1` returned a Ki in data set [1] of 0.22 µM. Moreover, in data set [6], the KiAH turned out to be 166 nM. Besides, the Ionization in data set [7] came out at 75.5%. For the same molecule, the results for the pKa in data set [2] and in data set [4] were 2.48 and 7.89, respectively.

On to `Clc1cccc(N2CC[N+]3(CCCC3)CC2)c1`, for which, in data set [1], the Ki amounted to 7.22 µM.

In the case of `CC(=O)N1CCN(c2cccc(Cl)c2)CC1`, the Ki in data set [1] was > 100 µM.

Molecule `O=C1c2ccccc2S(=O)(=O)N1CCCCN1CCN(c2ncccn2)CC1` [IPSAPIRONE] yielded a Ki in data set [1] of 0.0034 µM. Moreover, the Ionization in data set [7] came to 0.7%. The pKa in data set [4] was 5.25. The same molecule had a KiAH in data set [8] of 0.024 nM.

`CCCCCCN1CCN(c2cccc(Cl)c2)CC1` displayed a Ki in data set [1] of 0.00267 µM. The molecule also had a KiAH in data set [6] of 0.032 nM. Further, the Ionization in data set [7] worked out at 1.2%. The results for the pKa in data set [2] and in data set [4] were 2.57 and 5.49, respectively.

In data set [1], `Clc1cccc(N2CCN(Cc3ccccc3)CC2)c1` displayed a Ki of 0.166 µM. The same molecule returned a KiAH in data set [6] of 0.166 nM. The Ionization in data set [7] is reported as 0.1%. Also, the pKa in data set [4] is 4.39.

Consider `CCCN1CCN(c2cccc(Cl)c2)CC1`, for which the Ki in data set [1] amounted to 0.122 µM. The same molecule yielded a KiAH in data set [6] of 38.9 nM. The molecule also gave an Ionization in data set [7] of 31.9%. In addition, the pKa in data set [2] came to 2.39; in data set [4], 7.07.

Turning to `CCCCN1CCN(c2cccc(Cl)c2)CC1`, the affinity in data set [1] corresponds to a Ki of 0.0184 µM. Also, in data set [6], the KiAH worked out at 3.06 nM. In data set [7], this molecule displayed an Ionization of 16.6%. In addition, the pKa in data set [2] worked out at 2.43; in data set [4], 6.7.

Regarding `CC1(C)CC(=O)N(CCCCN2CCN(c3ncccn3)CC2)C(=O)C1` [GEPIRONE], the KiAH in data set [6] stood at 20.2 nM. Besides, the Ionization in data set [7] turned out to be 63.5%. Moreover, the pKa in data set [4] was 7.64.
